Measurements reported in article PMC6598175 (ACS Central Science, 2019).
Blank lines part the entries; values can stand above or below the compound they belong to.

Tests used:
ASPACDRAFT_127619 = target: T1, ASPACDRAFT_127619 (Aspergillus aculeatus, UniProt A0A1L9WG58); test: Competitive ABP labeling by 8 against substrates, recombinant enzyme; type: binding, A. aculeatus
T1 sequence (A0A1L9WG58 23-338): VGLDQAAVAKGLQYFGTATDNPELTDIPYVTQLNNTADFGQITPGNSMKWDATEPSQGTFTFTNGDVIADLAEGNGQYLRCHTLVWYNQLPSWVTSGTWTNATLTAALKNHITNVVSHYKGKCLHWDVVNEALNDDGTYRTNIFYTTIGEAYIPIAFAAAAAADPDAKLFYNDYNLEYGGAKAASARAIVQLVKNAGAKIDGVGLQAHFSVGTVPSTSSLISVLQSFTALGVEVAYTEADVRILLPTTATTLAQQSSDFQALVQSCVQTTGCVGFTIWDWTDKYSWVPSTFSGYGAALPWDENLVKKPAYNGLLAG
Procedure, shortened: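 Labeling of recombinant GH10 xylanase used 100 nM xylobiose Cy5 ABP for 10 min at room temperature, with competing substrates (e.g. polysaccharides) added. Loss of in-gel fluorescence with competitor concentration gave IC50. Assays were also repeated at 20 min, 37 °C, 1 μM ABP. Three or four technical replicates.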

[1] = target: T2, ∼130 kDa band (XlnD, β-xylosidase) (Aspergillus niger, UniProt O00089); test: ABP labeling of secretomes and competition by inhibitors; type: binding, A. niger
T2 sequence (O00089 27-804): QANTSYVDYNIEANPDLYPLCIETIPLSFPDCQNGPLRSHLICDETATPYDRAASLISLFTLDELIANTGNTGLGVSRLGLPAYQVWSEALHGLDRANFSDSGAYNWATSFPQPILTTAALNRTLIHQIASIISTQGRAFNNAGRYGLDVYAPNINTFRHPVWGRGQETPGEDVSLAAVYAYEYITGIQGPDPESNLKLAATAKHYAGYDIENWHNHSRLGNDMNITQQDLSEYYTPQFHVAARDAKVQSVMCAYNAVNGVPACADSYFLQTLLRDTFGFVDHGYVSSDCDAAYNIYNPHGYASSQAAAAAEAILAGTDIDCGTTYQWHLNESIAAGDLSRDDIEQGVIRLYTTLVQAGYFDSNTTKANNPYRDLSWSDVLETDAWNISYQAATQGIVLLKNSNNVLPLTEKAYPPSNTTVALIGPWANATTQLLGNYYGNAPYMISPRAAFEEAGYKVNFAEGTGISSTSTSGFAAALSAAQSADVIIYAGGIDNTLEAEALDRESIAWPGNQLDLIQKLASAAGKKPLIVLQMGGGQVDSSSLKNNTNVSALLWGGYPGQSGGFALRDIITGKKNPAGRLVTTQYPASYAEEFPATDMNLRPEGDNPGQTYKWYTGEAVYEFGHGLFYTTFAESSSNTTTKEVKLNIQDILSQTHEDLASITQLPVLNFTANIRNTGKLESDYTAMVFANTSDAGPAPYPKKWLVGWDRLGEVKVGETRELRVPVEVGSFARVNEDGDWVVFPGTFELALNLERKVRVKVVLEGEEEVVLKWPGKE
Procedure, shortened: (§1)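 A. niger N402 was grown in minimal medium with 50 mM (0.75% w/v) xylose or 1% w/v beechwood xylan as sole carbon source. Secretomes were sampled at days 1–9, brought to pH 4.5 with phosphate/citrate buffer and labeled unconcentrated with Cy5 ABPs. In competition runs, secretome was preincubated with competitor (e.g. 100 μM aziridine) before ABP. Bands were read by SDS-PAGE fluorescence scan.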

[2] = target: ∼30 kDa band (XlnC, β-xylanase) (Aspergillus niger, UniProt C5J411); test: as above; type: binding, A. niger; conditions: xylan-induced secretome preincubated with competitor, then ABP 8
Procedure, shortened: as §1

IC50 (ASPACDRAFT_127619): 204 µM
Structure (SMILES): Cc1cc(=O)oc2cc(O[C@@H]3OC[C@@H](O[C@@H]4OC[C@@H](O)[C@H](O)[C@H]4O)[C@H](O)[C@H]3O)ccc12 [4MU-β-D-xylobioside]

competition of ∼130 kDa band labeling by 8 ([1]; xylan-induced secretome preincubated with competitor, then ABP 8): No labeling inhibition
competition of ∼30 kDa band labeling by 8 [2]: No labeling inhibition
Structure (SMILES): OC[C@@H]1[C@@H](O)[C@H](O)[C@@H](O)[C@@H]2O[C@H]12 [Compound 22, cyclophellitol]

Structure (SMILES): OC[C@@H]1[C@@H](O)[C@H](O)[C@@H](O)[C@@H]2N[C@H]12 [Compound 23, cyclophellitol aziridine]
competition of ∼130 kDa band labeling by 8 ([1]; preincubation with 100 μM competitor): some loss of intensity
